Test results taken from ChEMBL document CHEMBL1153209, “Synthesis and biological activity of a potent and orally bioavailable SCD inhibitor (MF-438)” (Bioorg Med Chem Lett, 2010).

Experiments:
[1] = biological target: T1, Acyl-CoA desaturase 1 (Rattus norvegicus, UniProt P07308); assay: Inhibition of SCD1 in rat liver microsomes; parameters: species or system Microsome
T1 sequence (P07308 whole entry): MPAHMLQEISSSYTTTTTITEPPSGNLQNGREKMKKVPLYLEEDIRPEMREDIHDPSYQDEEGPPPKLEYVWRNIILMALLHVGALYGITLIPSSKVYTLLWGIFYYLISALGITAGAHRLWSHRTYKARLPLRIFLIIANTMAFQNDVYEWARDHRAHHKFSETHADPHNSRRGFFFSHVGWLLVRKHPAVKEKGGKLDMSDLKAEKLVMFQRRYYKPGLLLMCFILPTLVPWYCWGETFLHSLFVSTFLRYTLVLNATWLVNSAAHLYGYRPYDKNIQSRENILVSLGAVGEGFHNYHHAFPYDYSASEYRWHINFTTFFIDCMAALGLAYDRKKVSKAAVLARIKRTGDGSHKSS

[2] = test system: Mus musculus; assay: Inhibition of stearoyl-CoA […] in high-carbohydrate diet-fed mouse liver dosed orally assessed as conversion of [14C]stearic acid to [14C]oleic acid; format: functional; details: po
Procedure, shortened: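 Mice on a high-carbohydrate diet given compound PO, then IV 14C-stearic acid tracer 1 h later; livers collected 2 h after tracer and lipids analysed.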

[3] = Oral bioavailability in rat; format: ADME, organism-based; details: in vivo
[4] = Oral bioavailability in mouse; format: ADME, organism-based; details: in vivo
[5] = Half life in mouse; format: ADME, organism-based; details: in vivo
[6] = Half life in rat; format: ADME, organism-based; details: in vivo
[7] = biological target: T2, Cytochrome P450 3A4 (Homo sapiens, UniProt P08684); assay: Inhibition of CYP3A4 up to 30 uM; format: ADME
[8] = biological target: T3, Cytochrome P450 2D6 (Homo sapiens, UniProt P10635); assay: Inhibition of CYP2D6 up to 30 uM; format: ADME
[9] = test system: Mus musculus; assay: Toxicity in DIO mouse assessed as alopecia at 5 mg/kg qd for 1 week; format: organism-based; parameters: dose 5 mg/kg; details: in vivo, 168 h
[10] = test system: Mus musculus; assay: Toxicity in DIO mouse assessed as partial eye closure at 5 mg/kg qd for 1 week; format: organism-based; parameters: dose 5 mg/kg; details: in vivo, 168 h
[11] = test system: Mus musculus; assay: Toxicity in diet-induced obese chronic po dosed mouse; details: in vivo
[12] = Half life in rat at 10 mg/kg, po or 2 mg/kg, iv; format: ADME, organism-based; details: in vivo
Procedure, shortened: (§1)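 Rats dosed 10 mg/kg PO and 2 mg/kg IV; plasma concentration sampled over time for parent and its acid metabolite; each time point is the average of two animals.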

[13] = Bioavailability in rat at 10 mg/kg, po or 2 mg/kg, iv; format: ADME, organism-based; details: in vivo; procedure, shortened: as §1
[14] = biological target: T2, Cytochrome P450 3A4; assay: Inhibition of CYP3A4; format: ADME
[15] = biological target: T3, Cytochrome P450 2D6; assay: Inhibition of CYP2D6; format: ADME
[16] = AUC in rat at 10 mg/kg, po; format: ADME, organism-based; parameters: dose 10 mg/kg, route oral; details: plasma; procedure, shortened: as §1
[17] = AUC in rat at 2 mg/kg, iv; format: ADME, organism-based; parameters: dose 2 mg/kg, route intravenous; details: plasma; procedure, shortened: as §1
[18] = test system: Rattus norvegicus; assay: Stability in rat assessed as AUC of 6-(4-(2-(trifluoromethyl)phenoxy)piperidin-1-yl)pyridazine-3-carboxylic acid at 10 mg/kg, po; format: ADME, organism-based; parameters: dose 10 mg/kg, route oral; details: in vivo; procedure, shortened: as §1

T2 sequence (P08684 whole entry): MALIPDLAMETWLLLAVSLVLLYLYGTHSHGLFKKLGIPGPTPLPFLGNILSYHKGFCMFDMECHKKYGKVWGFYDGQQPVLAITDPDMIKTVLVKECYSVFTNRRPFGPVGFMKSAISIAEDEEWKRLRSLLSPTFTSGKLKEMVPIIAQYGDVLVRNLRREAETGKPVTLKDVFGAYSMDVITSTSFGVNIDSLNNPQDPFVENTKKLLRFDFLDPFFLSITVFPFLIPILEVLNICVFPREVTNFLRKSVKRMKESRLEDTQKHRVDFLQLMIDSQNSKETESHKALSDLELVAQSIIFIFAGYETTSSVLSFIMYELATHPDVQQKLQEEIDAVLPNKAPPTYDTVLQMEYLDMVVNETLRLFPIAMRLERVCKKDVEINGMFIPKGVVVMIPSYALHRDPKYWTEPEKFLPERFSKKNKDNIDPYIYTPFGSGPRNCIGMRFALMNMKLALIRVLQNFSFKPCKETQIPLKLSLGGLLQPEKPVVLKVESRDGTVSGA
T3 sequence (P10635 whole entry): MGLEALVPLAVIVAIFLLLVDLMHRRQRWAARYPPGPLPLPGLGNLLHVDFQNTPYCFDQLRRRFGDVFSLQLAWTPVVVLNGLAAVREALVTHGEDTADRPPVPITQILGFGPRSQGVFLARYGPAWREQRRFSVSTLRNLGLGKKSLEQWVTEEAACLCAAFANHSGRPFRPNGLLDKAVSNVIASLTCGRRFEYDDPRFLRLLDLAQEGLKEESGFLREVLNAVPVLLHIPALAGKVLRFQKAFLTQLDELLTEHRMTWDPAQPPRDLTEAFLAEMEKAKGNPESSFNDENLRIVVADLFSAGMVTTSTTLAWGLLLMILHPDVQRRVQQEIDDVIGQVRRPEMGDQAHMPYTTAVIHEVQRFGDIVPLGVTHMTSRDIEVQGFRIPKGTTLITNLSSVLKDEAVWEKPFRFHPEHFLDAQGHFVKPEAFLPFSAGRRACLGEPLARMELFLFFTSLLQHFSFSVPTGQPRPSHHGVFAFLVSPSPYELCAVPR

Structure (SMILES) | IC50 [1] [nM] | further results
c1cc(OC2CCN(c3ccc(-n4ccnc4)nn3)CC2)c2cc[nH]c2c1 | 162 | –
O=C(NCCC1CC1)c1ccc(N2CCN(C(=O)c3ccccc3C(F)(F)F)CC2)nn1 | 322 | –
CC(C)(C)c1nnc(-c2ccc(N3CCC(Oc4ccccc4C(F)(F)F)CC3)nn2)s1 | 710 | –
COc1ccccc1OC1CCN(c2ccc(-n3ccnc3)nn2)CC1 | 543 | –
c1ccc(OC2CCN(c3ccc(-n4ccnc4)nn3)CC2)cc1 | 1890 | –
Cc1cccc(OC2CCN(c3ccc(-n4ccnc4)nn3)CC2)c1 | 251 | –
Cc1ccc(OC2CCN(c3ccc(-n4ccnc4)nn3)CC2)cc1 | 527 | –
FC(F)(F)c1cccc(OC2CCN(c3ccc(-n4ccnc4)nn3)CC2)c1 | 19 | –
FC(F)(F)c1ccc(OC2CCN(c3ccc(-n4ccnc4)nn3)CC2)cc1 | 371 | –
FC(F)(F)c1ccccc1OC1CCN(c2ccc(-c3nnco3)nn2)CC1 | 22 | –
O=C(NCCC1CC1)c1ccc(N2CCC(Oc3ccccc3C(F)(F)F)CC2)nn1 | 14 | –
c1cc2c(c(OC3CCN(c4ccc(-n5ccnc5)nn4)CC3)c1)CCC2 | 10 | –
NC(=O)c1ccc(N2CCC(Oc3ccccc3C(F)(F)F)CC2)nn1 | 16 | AUC [16]: 0.9 µM·h; AUC [17]: 1.9 µM·h; AUC [18]: 179 µM·h; half-life [12]: 32.4 min; bioavailability [13]: 10%
O=C(O)c1ccc(N2CCC(Oc3ccccc3C(F)(F)F)CC2)nn1 | 10000 | –
CC(C)Cc1nnc(-c2ccc(N3CCC(Oc4ccccc4C(F)(F)F)CC3)nn2)o1 | 15 | –
CC(=O)c1ccccc1OC1CCN(c2ccc(-n3ccnc3)nn2)CC1 | 34 | –
c1cn(-c2ccc(N3CCC(Oc4ccc5c(c4)CCC5)CC3)nn2)cn1 | 62 | –
CC(C)(C)c1nnc(-c2ccc(N3CCC(Oc4ccccc4C(F)(F)F)CC3)nn2)o1 | 980 | –
CC(C)Cc1nnc(-c2ccc(N3CCC(Oc4ccccc4C(F)(F)F)CC3)nn2)s1 | 37 | –
Brc1cccc(OC2CCN(c3ccc(-n4ccnc4)nn3)CC2)c1 | 23 | –
CCc1cccc(OC2CCN(c3ccc(-n4ccnc4)nn3)CC2)c1 | 38 | –
N#Cc1ccccc1OC1CCN(c2ccc(-n3ccnc3)nn2)CC1 | 236 | –
Cc1ccccc1OC1CCN(c2ccc(-n3ccnc3)nn2)CC1 | 39 | –

The next compounds have a lower IC50 [1] than those just listed; values first:

IC50 [1] [nM] | Structure (SMILES) | further results
8.8 | CC(C)c1nnc(-c2ccc(N3CCC(Oc4ccccc4C(F)(F)F)CC3)nn2)s1 | –
6.1 | Oc1nnc(-c2ccc(N3CCC(Oc4ccccc4C(F)(F)F)CC3)nn2)s1 | –
6 | Cc1nnc(-c2ccc(N3CCC(Oc4ccccc4C(F)(F)F)CC3)nn2)o1 | –
5 | Brc1ccccc1OC1CCN(c2ccc(-n3ccnc3)nn2)CC1 | –
4 | FC(F)(F)c1ccccc1OC1CCN(c2ccc(-n3ccnc3)nn2)CC1 | half-life [12]: 72 min; bioavailability [13]: 53%; IC50 [14]: 400 nM; IC50 [15]: 300 nM
4 | CCc1ccccc1OC1CCN(c2ccc(-n3ccnc3)nn2)CC1 | –
3.9 | CC(C)c1nnc(-c2ccc(N3CCC(Oc4ccccc4C(F)(F)F)CC3)nn2)o1 | –
3.2 | OCc1nnc(-c2ccc(N3CCC(Oc4ccccc4C(F)(F)F)CC3)nn2)s1 | –
2.9 | OCc1nnc(-c2ccc(N3CCC(Oc4ccccc4C(F)(F)F)CC3)nn2)o1 | –
2.3 | Cc1nnc(-c2ccc(N3CCC(Oc4ccccc4C(F)(F)F)CC3)nn2)s1 | ED50 [2]: 1 mg/kg; bioavailability [3]: 38%; bioavailability [4]: 73%; half-life [5]: 384 min; half-life [6]: 360 min; inhibition (INH) [7]: Not Active; inhibition (INH) [8]: Not Active; Activity [9]: Toxic; Activity [10]: Toxic; Activity [11]: Toxic
